This is an account of results in ChEMBL document CHEMBL1155379, “Effect of 3'-end capping of aptamer with various 2',4'-bridged nucleotides: Enzymatic post-modification toward a practical use of polyclonal aptamers” (Bioorg Med Chem Lett, 2010).

SMILES strings stand for the structures.

Data set [1] is described as follows: Chemical stability in presence of snake venom phosphodiesterase 1 assessed as oligonucleotide degradation after 120 mins by PAGE. In kind it is physicochemical. The settings on record: 2 h.
In the next data set the target is Prothrombin (Homo sapiens, UniProt P00734). Description: Binding affinity to human thrombin after 30 mins by non-equilibrium capillary electrophoresis. The gist of the method: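 Capillary electrophoresis of aptamer–thrombin mixtures: aptamer 1 nM with thrombin 4 nM in 20 mM Tris-HCl (1 mM MgCl2) pH 7.4 sample buffer; running buffer 100 mM sodium borate pH 8.35; separation +12 kV, injection 0.5 psi × 7.8 s. Kd derived from binding saturation curves over varied thrombin concentrations.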

As usually defined, the Kd is the equilibrium constant for the complex coming apart. Lower therefore signals tighter binding. In the case of `C=C1NC(=O)C(C)=CN1[C@H]1C[C@H](OP(=O)(O)OC[C@H]2O[C@@H](n3cnc4c(=O)[nH]c(N)nc43)[C@H](O)[C@@H]2OP(=O)(O)OC[C@H]2O[C@@H](n3cnc4c(N)ncnc43)[C@H](O)[C@@H]2OP(=O)(O)OC[C@H]2O[C@@H](n3ccc(N)nc3=O)[C@H](O)[C@@H]2OP(=O)(O)OC[C@H]2O[C@@H](n3cc(C)c(=O)[nH]c3=O)C[C@@H]2OP(=O)(O)OC[C@@]23CO[C@@H]([C@H](n4cc(C)c(=O)[nH]c4=O)O2)[C@@H]3O)[C@@H](COP(=O)(O)O[C@H]2[C@@H](O)[C@H](n3cnc4c(=O)[nH]c(N)nc43)O[C@@H]2COP(=O)(O)O[C@H]2[C@@H](O)[C@H](n3cnc4c(=O)[nH]c(N)nc43)O[C@@H]2COP(=O)(O)O[C@H]2[C@@H](O)[C@H](n3cnc4c(=O)[nH]c(N)nc43)O[C@@H]2COP(=O)(O)O[C@H]2[C@@H](O)[C@H](n3cnc4c(=O)[nH]c(N)nc43)O[C@@H]2COP(=O)(O)O[C@H]2C[C@H](n3cc(C)c(=O)[nH]c3=O)O[C@@H]2COP(=O)(O)O[C@H]2C[C@H](n3cc(C)c(=O)[nH]c3=O)O[C@@H]2COP(=O)(O)O[C@H]2[C@@H](O)[C@H](n3cnc4c(=O)[nH]c(N)nc43)O[C@@H]2COP(=O)(O)O[C@H]2[C@@H](O)[C@H](n3cnc4c(=O)[nH]c(N)nc43)O[C@@H]2COP(=O)(O)O[C@H]2[C@@H](O)[C@H](n3cnc4c(N)ncnc43)O[C@@H]2COP(=O)(O)O[C@H]2[C@@H](O)[C@H](n3ccc(N)nc3=O)O[C@@H]2COP(=O)(O)O[C@H]2[C@@H](O)[C@H](n3cnc4c(=O)[nH]c(N)nc43)O[C@@H]2COP(=O)(O)O[C@H]2[C@@H](O)[C@H](n3cnc4c(=O)[nH]c(N)nc43)O[C@@H]2COP(=O)(O)O[C@H]2[C@@H](O)[C@H](n3cnc4c(=O)[nH]c(N)nc43)O[C@@H]2COP(=O)(O)O[C@H]2[C@@H](O)[C@H](n3cnc4c(N)ncnc43)O[C@@H]2COP(=O)(O)O[C@H]2C[C@H](n3cc(C)c(=O)[nH]c3=O)O[C@@H]2COP(=O)(O)O[C@H]2[C@@H](O)[C@H](n3cnc4c(=O)[nH]c(N)nc43)O[C@@H]2COP(=O)(O)O[C@H]2[C@@H](O)[C@H](n3cnc4c(=O)[nH]c(N)nc43)O[C@@H]2COP(=O)(O)O[C@H]2C[C@H](n3cc(C)c(=O)[nH]c3=O)O[C@@H]2COP(=O)(O)O[C@H]2[C@@H](O)[C@H](n3cnc4c(=O)[nH]c(N)nc43)O[C@@H]2COP(=O)(O)O[C@H]2[C@@H](O)[C@H](n3ccc(N)nc3=O)O[C@@H]2COP(=O)(O)O[C@H]2[C@@H](O)[C@H](n3ccc(N)nc3=O)O[C@@H]2COP(=O)(O)O[C@H]2C[C@H](n3cc(C)c(=O)[nH]c3=O)O[C@@H]2COP(=O)(O)O[C@H]2[C@@H](O)[C@H](n3cnc4c(=O)[nH]c(N)nc43)O[C@@H]2COP(=O)(O)O[C@H]2[C@@H](O)[C@H](n3cnc4c(N)ncnc43)O[C@@H]2COc2ccc3c(c2)Oc2cc(O)ccc2C32OC(=O)c3ccccc32)O1` (some centres undefined), the Stability entry in data set [1] is given as “Stable”. The same molecule returned a Kd at Prothrombin of 0.18 nM.

On to `C=C1NC(=O)C(C)=CN1[C@H]1C[C@H](OP(=O)(O)OC[C@H]2O[C@@H](n3cnc4c(=O)[nH]c(N)nc43)[C@H](O)[C@@H]2OP(=O)(O)OC[C@H]2O[C@@H](n3cnc4c(N)ncnc43)[C@H](O)[C@@H]2OP(=O)(O)OC[C@H]2O[C@@H](n3ccc(N)nc3=O)[C@H](O)[C@@H]2OP(=O)(O)OC[C@H]2O[C@@H](n3cc(C)c(=O)[nH]c3=O)C[C@@H]2OP(=O)(O)OC[C@@]23COCO[C@@H]([C@H](n4cc(C)c(=O)[nH]c4=O)O2)[C@@H]3O)[C@@H](COP(=O)(O)O[C@H]2[C@@H](O)[C@H](n3cnc4c(=O)[nH]c(N)nc43)O[C@@H]2COP(=O)(O)O[C@H]2[C@@H](O)[C@H](n3cnc4c(=O)[nH]c(N)nc43)O[C@@H]2COP(=O)(O)O[C@H]2[C@@H](O)[C@H](n3cnc4c(=O)[nH]c(N)nc43)O[C@@H]2COP(=O)(O)O[C@H]2[C@@H](O)[C@H](n3cnc4c(=O)[nH]c(N)nc43)O[C@@H]2COP(=O)(O)O[C@H]2C[C@H](n3cc(C)c(=O)[nH]c3=O)O[C@@H]2COP(=O)(O)O[C@H]2C[C@H](n3cc(C)c(=O)[nH]c3=O)O[C@@H]2COP(=O)(O)O[C@H]2[C@@H](O)[C@H](n3cnc4c(=O)[nH]c(N)nc43)O[C@@H]2COP(=O)(O)O[C@H]2[C@@H](O)[C@H](n3cnc4c(=O)[nH]c(N)nc43)O[C@@H]2COP(=O)(O)O[C@H]2[C@@H](O)[C@H](n3cnc4c(N)ncnc43)O[C@@H]2COP(=O)(O)O[C@H]2[C@@H](O)[C@H](n3ccc(N)nc3=O)O[C@@H]2COP(=O)(O)O[C@H]2[C@@H](O)[C@H](n3cnc4c(=O)[nH]c(N)nc43)O[C@@H]2COP(=O)(O)O[C@H]2[C@@H](O)[C@H](n3cnc4c(=O)[nH]c(N)nc43)O[C@@H]2COP(=O)(O)O[C@H]2[C@@H](O)[C@H](n3cnc4c(=O)[nH]c(N)nc43)O[C@@H]2COP(=O)(O)O[C@H]2[C@@H](O)[C@H](n3cnc4c(N)ncnc43)O[C@@H]2COP(=O)(O)O[C@H]2C[C@H](n3cc(C)c(=O)[nH]c3=O)O[C@@H]2COP(=O)(O)O[C@H]2[C@@H](O)[C@H](n3cnc4c(=O)[nH]c(N)nc43)O[C@@H]2COP(=O)(O)O[C@H]2[C@@H](O)[C@H](n3cnc4c(=O)[nH]c(N)nc43)O[C@@H]2COP(=O)(O)O[C@H]2C[C@H](n3cc(C)c(=O)[nH]c3=O)O[C@@H]2COP(=O)(O)O[C@H]2[C@@H](O)[C@H](n3cnc4c(=O)[nH]c(N)nc43)O[C@@H]2COP(=O)(O)O[C@H]2[C@@H](O)[C@H](n3ccc(N)nc3=O)O[C@@H]2COP(=O)(O)O[C@H]2[C@@H](O)[C@H](n3ccc(N)nc3=O)O[C@@H]2COP(=O)(O)O[C@H]2C[C@H](n3cc(C)c(=O)[nH]c3=O)O[C@@H]2COP(=O)(O)O[C@H]2[C@@H](O)[C@H](n3cnc4c(=O)[nH]c(N)nc43)O[C@@H]2COP(=O)(O)O[C@H]2[C@@H](O)[C@H](n3cnc4c(N)ncnc43)O[C@@H]2COc2ccc3c(c2)Oc2cc(O)ccc2C32OC(=O)c3ccccc32)O1` (some centres undefined), for which, in data set [1], the Stability result is given as “Stable”. The molecule also registered a dissociation constant Kd on Prothrombin of 0.27 nM.
